LANA-H2B inh: blocks KSHV LANA binding to histone H2A/H2B | Q9QR71 | cell-free LANA-H2A/H2B peptide, fluorescence polarization | inhibition, % (no concentration beside the values) | hit rate 0.6% among 320,000; in the data active = inhibition mostly above about 10%, no sharp cut-off; inactive = mostly below about 6.7%
MEX-5 binding: C. elegans MEX-5 TCR-2 RNA binding activity | activity score (negative = inhibition of binding), % at 10 µM | AID 1832 | Q9XUB2 | hit rate 0.38% among 300,000 | MEX-5/FITC-TCR2 RNA binding, fluorescence polarization; active compounds read low;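 active = inhibition past about -25% in most replicates, and total fluorescence under double the plate's negative control median, limit read from the data; inconclusive = replicates evenly split on the limit, or fluorescence at least double controls; inactive = too little inhibition in most replicates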;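 also: 0% = DMSO and -100% = 5 µM competing unlabeled TCR2 RNA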
Target sequence (Q9XUB2 whole entry, looked up): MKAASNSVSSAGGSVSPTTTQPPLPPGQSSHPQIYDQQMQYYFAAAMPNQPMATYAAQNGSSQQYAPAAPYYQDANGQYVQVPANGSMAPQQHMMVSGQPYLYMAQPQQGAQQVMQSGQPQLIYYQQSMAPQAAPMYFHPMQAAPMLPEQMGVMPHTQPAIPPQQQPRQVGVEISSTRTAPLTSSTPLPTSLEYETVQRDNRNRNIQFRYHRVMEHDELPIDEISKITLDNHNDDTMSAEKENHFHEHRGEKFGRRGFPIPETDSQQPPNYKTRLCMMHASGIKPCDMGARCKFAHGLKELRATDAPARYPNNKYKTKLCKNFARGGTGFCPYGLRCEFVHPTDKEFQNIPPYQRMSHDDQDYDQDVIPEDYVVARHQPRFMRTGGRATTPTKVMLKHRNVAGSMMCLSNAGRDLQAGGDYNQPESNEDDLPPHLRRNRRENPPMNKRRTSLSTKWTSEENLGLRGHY
RanGTP-Impb inh: inhibitors of RanGTP-importin-beta interaction, primary screen, biochemical, FRET, CFP-Ran, YFP-importin-beta, homogeneous; cell-free CFP-Ran/YFP-importin-beta FRET ratio; inhibition, % (no concentration beside the values); hit rate 1.1% among 300,000; AID 2216;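 active = more than half of the replicate wells show a fall in the fluorescence ratio signal beyond about 16%, limit read from the data, passing the limit was not always enough; inconclusive = exactly half of the replicate wells pass the set limit; inactive = fewer than half of replicates pass the limit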;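 also: 0% = DMSO wells and 100% = Ran loaded with GDP instead of GTP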
EBV gp42 block: inhibitors of Epstein-Barr virus glycoprotein 42; Q1HVG2; Fluorescence polarization binding assay, mP read-out; inhibition, % (tested at 21.74 µM); hit rate 0.42% among 220,000; in the data active = inhibition above about 50%
Target sequence (Q1HVG2 whole entry, looked up): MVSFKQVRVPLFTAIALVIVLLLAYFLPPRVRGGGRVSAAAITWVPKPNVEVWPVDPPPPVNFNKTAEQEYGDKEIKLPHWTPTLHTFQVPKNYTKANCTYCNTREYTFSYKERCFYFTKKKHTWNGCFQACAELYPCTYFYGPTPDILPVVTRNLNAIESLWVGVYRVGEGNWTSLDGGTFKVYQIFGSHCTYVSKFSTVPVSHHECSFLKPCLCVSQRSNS
Runt-CBFb FRET: Runt domain-CBFb interaction inhibition; hit rate 0.46% among 220,000; Q01196+Q13951; AID 1496; inhibition, % at 20 µM; Cerulean-Runt/Venus-CBFb FRET ratio 530/480, 1 h;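 active = inhibition over about 50% at 20 µM in the single-dose screen, limit read from the data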;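 also: 0% = DMSO wells and 100% = excess unlabeled CBFb competitor control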
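Assay system: Cerulean-tagged RUNX1 Runt domain (FRET donor) fusion protein / Amount: 100 nM each of Venus-CBFb and Cerulean-Runt domain / Medium: Tris buffer pH 7.5 with salts and BSA / Also added: Venus-CBFb 100 nM / Schedule: 1 h complex formation plus 1 h compound treatment, room temperature / Signal: FRET fluorescence / Read-out: loss of energy transfer signal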
Runt-SMMHC FRET: Runt domain-CBFb-SMMHC interaction inhibition | Q01196+Q13951 | Cerulean-Runt/Venus-CBFb-SMMHC FRET ratio 530/480, 1 h | inhibition, % at 20 µM | hit rate 0.74% among 220,000;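 active = mean inhibition across duplicate retests at 20 µM reaching about 50%, limit read from the data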;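 also: 0% = DMSO wells and 100% = wells with excess untagged CBFb-SMMHC; inhibitors lower the FRET ratio by blocking Runt binding to CBFb-SMMHC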
RUNX1 CBFb TR: disrupts human RUNX1 Runt domain binding to CBFb; shares compounds with Runt-CBFb FRET; TR-FRET RUNX1 Runt domain-CBFb binding; inhibition, % at 20 µM; hit rate 20% among 480; AID 1502; in the data active = inhibition above about 40%
YIC counter: counter-screen for RanGTP-importin-beta inhibitors: YIC FRET probe | shares compounds with RanGTP-Impb inh | Purified YIC probe, intramolecular FRET ratio YFP/CFP | IC50, µM | hit rate 40% among 1,000 | AID 435026;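 active = fitted half-maximal inhibitory concentration no more than tenfold above the top dose tested; inconclusive = flat fit with 30 to 70% activity, or poor fit; inactive = half-maximal concentration beyond tenfold above the top dose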
An asterisk follows results filed as active. Shown are actives, neighbours in structure and some others; about 2.4% of the full set was active somewhere.

Screening CCOC(=O)c1[nH]nc(-c2cc(CC)c(O)cc2O)c1-c1cscn1 returned LANA-H2B inh -2, MEX-5 binding -11, RanGTP-Impb inh -2, EBV gp42 block -6, Runt-CBFb FRET 61*, Runt-SMMHC FRET 0 and RUNX1 CBFb TR 3.
O=C(Cn1c2ccccc2c(=O)c2ccccc21)N/N=C/c1ccc(N2CCCC2)c([N+](=O)[O-])c1 was read as LANA-H2B inh active, MEX-5 binding 0, RanGTP-Impb inh 28*, EBV gp42 block 74*, Runt-CBFb FRET 76*, Runt-SMMHC FRET 133*, RUNX1 CBFb TR -1 and YIC counter >50.
For COc1ccc2nc(NC(=O)CSc3n[nH]c(N)n3)sc2c1 the results were LANA-H2B inh 3, MEX-5 binding -11 and RanGTP-Impb inh 0.
For COc1cccc(C2=NOC(C(=O)Nc3cc(C)on3)C2)c1 (configuration not stated) the results were LANA-H2B inh -1, MEX-5 binding 2, RanGTP-Impb inh 19*, EBV gp42 block -12, Runt-CBFb FRET 2, Runt-SMMHC FRET -6 and YIC counter >50.
COCc1ccc(CN2CCCC(CO)(Cc3ccccc3C)C2)o1 (configuration not stated) was read as LANA-H2B inh 1, MEX-5 binding 2, RanGTP-Impb inh 23*, EBV gp42 block -4, Runt-CBFb FRET -1, Runt-SMMHC FRET 0 and YIC counter >50.
`Cc1c(O)c(CN2CCCC2)cc2c3c(c(=O)oc12)CCC3` gave LANA-H2B inh -2, MEX-5 binding -3, RanGTP-Impb inh 14, EBV gp42 block -1, Runt-CBFb FRET 26 and Runt-SMMHC FRET 37.
`CCN(CC)S(=O)(=O)c1cc(NC(=O)C(C)OC(=O)c2[nH]c(C)c(C(C)=O)c2C)ccc1C` (configuration not stated) gave LANA-H2B inh -7, MEX-5 binding 0, RanGTP-Impb inh 1, EBV gp42 block -18, Runt-CBFb FRET -7 and Runt-SMMHC FRET -1.
O=C(CN1C(=O)CSc2ccc(S(=O)(=O)N3CCCCC3)cc21)NCc1ccccc1Cl was read as LANA-H2B inh -1, MEX-5 binding -3 and RanGTP-Impb inh -2.
CCCCn1c(N)c(N(CC(C)C)C(=O)CCCc2nc3ccccc3c(=O)[nH]2)c(=O)[nH]c1=O was read as LANA-H2B inh 3, MEX-5 binding 0 and RanGTP-Impb inh 7.
`Cc1cc(C)c2c(n1)nn1c(NCCCN(C)C)cc(C)nc21` gave LANA-H2B inh -2, MEX-5 binding 2, RanGTP-Impb inh 30*, EBV gp42 block -4, Runt-CBFb FRET 22, Runt-SMMHC FRET 64* and YIC counter 27*.
Screening O=C(NC1=NCCS1)c1cc(-c2cccnc2)nc2ccccc12 returned LANA-H2B inh 0, MEX-5 binding -2, RanGTP-Impb inh 15*, EBV gp42 block -6, Runt-CBFb FRET -5, Runt-SMMHC FRET -1 and YIC counter >50.
`CCn1c(=O)cc(N2CCC3(CC2)OCCO3)[nH]c1=O` gave LANA-H2B inh 3, MEX-5 binding -1, RanGTP-Impb inh 24*, EBV gp42 block -2, Runt-CBFb FRET 3, Runt-SMMHC FRET 1 and YIC counter >50.
For NC(=S)Cc1nc(-c2ccc(Cl)cc2)cs1 the results were LANA-H2B inh -2, MEX-5 binding -1, RanGTP-Impb inh 18*, EBV gp42 block -7, Runt-CBFb FRET 1, Runt-SMMHC FRET -10 and YIC counter >50.
CN1CCN(C(=S)C(=O)Nc2ccc(Br)cc2)CC1 was read as LANA-H2B inh -1, MEX-5 binding 0, RanGTP-Impb inh -5, EBV gp42 block -2, Runt-CBFb FRET 55*, Runt-SMMHC FRET 28 and RUNX1 CBFb TR 14.
`NC(=O)c1coc(-c2ccccc2)n1` gave LANA-H2B inh 0, MEX-5 binding 1, RanGTP-Impb inh 0, EBV gp42 block 2, Runt-CBFb FRET 0 and Runt-SMMHC FRET 0.
`COc1cc(NC(=O)COc2ccc3c(C)cc(=O)oc3c2C)cc(OC)c1OC` gave LANA-H2B inh 1, MEX-5 binding -1 and RanGTP-Impb inh 0.
`O=C(NCC1CCCO1)C(=O)NCC(c1ccco1)N1CCN(c2ccccc2)CC1` (configuration not stated) gave LANA-H2B inh 1, MEX-5 binding -1, RanGTP-Impb inh 1, EBV gp42 block -7, Runt-CBFb FRET -1 and Runt-SMMHC FRET 1.
`Cc1cc(C)c(C#N)c(Nc2ccccc2C)n1` gave LANA-H2B inh 1, MEX-5 binding 4, RanGTP-Impb inh 19* and YIC counter >50.
Screening CCc1nnc(NC(=O)CCC(=O)NC2CCCCCCC2)s1 returned LANA-H2B inh -5, MEX-5 binding -2 and RanGTP-Impb inh 6.
O=C(NCCNc1ccc([N+](=O)[O-])cc1)c1ccc(Cl)cc1 was read as LANA-H2B inh 1, MEX-5 binding 2, RanGTP-Impb inh 8, EBV gp42 block -1, Runt-CBFb FRET 0 and Runt-SMMHC FRET -6.
`COCC(C)OC(=O)c1c(N)n(CC(C)C)c2nc3ccccc3nc12` (configuration not stated) gave LANA-H2B inh -6, MEX-5 binding -2, RanGTP-Impb inh 21*, EBV gp42 block -13, Runt-CBFb FRET 63*, Runt-SMMHC FRET 126*, RUNX1 CBFb TR 33 and YIC counter 26*.
Cc1nc2ccc(S(=O)(=O)Nc3ccc(-c4nc5cccnc5s4)cc3)cc2s1 was read as LANA-H2B inh -1, MEX-5 binding -8, RanGTP-Impb inh 21*, EBV gp42 block -15, Runt-CBFb FRET 74*, RUNX1 CBFb TR 86* and YIC counter 39*.
Cc1ccc(N=Cc2cc3c(cc2O)OC(N)=C(C#N)C3c2ccccc2)cc1 (configuration not stated) was read as LANA-H2B inh 9, MEX-5 binding -4, RanGTP-Impb inh 43*, EBV gp42 block -70, Runt-CBFb FRET 79*, Runt-SMMHC FRET 117*, RUNX1 CBFb TR 4 and YIC counter >50.
Clc1ccc(-c2noc3c2-c2nc(Cc4cccc5ccccc45)sc2CC3)cc1 was read as LANA-H2B inh 0, MEX-5 binding -4 and RanGTP-Impb inh 3.
COc1ccccc1N1CCN(S(=O)(=O)c2ccc3c(c2)n(C)c(=O)n3C)CC1 was read as LANA-H2B inh 0, MEX-5 binding 0, RanGTP-Impb inh 1, EBV gp42 block -17, Runt-CBFb FRET -4 and Runt-SMMHC FRET 0.
